Assay results from ChEMBL document CHEMBL1157038, “Synthesis and in vitro microbiological evaluation of an array of biolabile 2-morpholino-N-(4,6-diarylpyrimidin-2-yl)acetamides” (2010).
≈ marks a conversion by molar mass, not a printed value.

Experiments:
Type in all cases: functional
[1] = system: Vibrio cholerae; experiment: Antibacterial activity against Vibrio cholerae after 24 hrs by twofold serial dilution method
[2] = system: Escherichia coli; experiment: Antibacterial activity against Escherichia coli after 24 hrs by twofold serial dilution method
How it was run: (§1)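 Compounds dissolved in DMSO as 1 mg/mL stock. Seeded nutrient broth prepared from 24 h nutrient agar cultures, adjusted by plate count. Final inoculum 10⁵ cfu/mL at pH 7.4. First dilution was 0.4 mL stock in 1.6 mL seeded broth, then serial twofold through six dilutions. Seeded-broth-only tubes served as controls. Incubated at 37 °C; MIC read visually at 24 h.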

[3] = system: Pseudomonas; experiment: Antibacterial activity against Pseudomonas after 24 hrs by twofold serial dilution method; how it was run: as §1
[4] = system: Staphylococcus aureus; experiment: Antibacterial activity against Staphylococcus aureus after 24 hrs by twofold serial dilution method; how it was run: as §1
[5] = system: Klebsiella pneumoniae; experiment: Antibacterial activity against Klebsiella pneumoniae after 24 hrs by twofold serial dilution method; how it was run: as §1
[6] = system: Aspergillus flavus; experiment: Antifungal activity against Aspergillus flavus after 1 to 7 days by twofold serial dilution method
How it was run: (§2)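 Test compounds were made as 1 mg/mL DMSO stocks. Spores from 1–7 day Sabouraud agar slants were suspended in Sabouraud dextrose broth at pH 5.6. Final inoculum 1.1–1.5×10² cfu/mL. First dilution was 0.4 mL stock plus 1.6 mL seeded broth, followed by six twofold serial dilutions. Controls held seeded broth only. Incubated at 28 °C; MIC read visually after 72–96 h.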

[7] = system: Mucor; experiment: Antifungal activity against Mucor after 1 to 7 days by twofold serial dilution method; how it was run: as §2
[8] = system: Rhizopus; experiment: Antifungal activity against Rhizopus after 1 to 7 days by twofold serial dilution method; how it was run: as §2
[9] = system: Nannizzia gypsea; experiment: Antifungal activity against Microsporum gypseum after 1 to 7 days by twofold serial dilution method; how it was run: as §2

| Structure (SMILES) | MIC [1] [µg/mL] | MIC [2] [µg/mL] | MIC [3] [µg/mL] | MIC [4] [µg/mL] | MIC [5] [µg/mL] | MIC [6] [µg/mL] | MIC [7] [µg/mL] | MIC [8] [µg/mL] | MIC [9] [µg/mL] |
| --- | --- | --- | --- | --- | --- | --- | --- | --- | --- |
| O=C(O)c1cn(C2CC2)c2cc(N3CCNCC3)c(F)cc2c1=O [CIPROFLOXACIN] | 50 (≈ 151 µM) | 25 (≈ 75.4 µM) | 25 (≈ 75.4 µM) |  |  |  |  |  |  |
| O=C(CN1CCOCC1)Nc1nc(-c2ccccc2)cc(-c2ccccc2)n1 | 200 (≈ 534 µM) | 200 (≈ 534 µM) | 100 (≈ 267 µM) | 200 (≈ 534 µM) | 50 (≈ 134 µM) | 200 (≈ 534 µM) | 100 (≈ 267 µM) | 100 (≈ 267 µM) | 200 (≈ 534 µM) |
| O=C(CN1CCOCC1)Nc1nc(-c2ccc(F)cc2)cc(-c2ccc(F)cc2)n1 | 50 (≈ 122 µM) | 6.25 (≈ 15.2 µM) | 6.25 (≈ 15.2 µM) | 100 (≈ 244 µM) | 50 (≈ 122 µM) | 12.5 (≈ 30.5 µM) | 6.25 (≈ 15.2 µM) | 6.25 (≈ 15.2 µM) | 100 (≈ 244 µM) |
| O=C(CN1CCOCC1)Nc1nc(-c2ccccc2)cc(-c2ccc(F)cc2)n1 | 50 (≈ 127 µM) | 50 (≈ 127 µM) | 100 (≈ 255 µM) | 200 (≈ 510 µM) | 6.25 (≈ 15.9 µM) | 6.25 (≈ 15.9 µM) | 50 (≈ 127 µM) | 100 (≈ 255 µM) | 200 (≈ 510 µM) |
| COc1ccc(-c2cc(-c3ccccc3)nc(NC(=O)CN3CCOCC3)n2)cc1 | 100 (≈ 247 µM) | 200 (≈ 494 µM) | 50 (≈ 124 µM) | 50 (≈ 124 µM) | 100 (≈ 247 µM) | 100 (≈ 247 µM) | 200 (≈ 494 µM) | 100 (≈ 247 µM) | 100 (≈ 247 µM) |
| COc1ccc(-c2cc(-c3ccc(F)cc3)nc(NC(=O)CN3CCOCC3)n2)cc1 | 100 (≈ 237 µM) | 50 (≈ 118 µM) | 6.25 (≈ 14.8 µM) | 200 (≈ 473 µM) | 100 (≈ 237 µM) | 6.25 (≈ 14.8 µM) | 6.25 (≈ 14.8 µM) | 200 (≈ 473 µM) | 100 (≈ 237 µM) |
| COc1ccc(-c2cc(-c3ccc(C)cc3)nc(NC(=O)CN3CCOCC3)n2)cc1 | 12.5 (≈ 29.9 µM) | 200 (≈ 478 µM) | 50 (≈ 119 µM) | 100 (≈ 239 µM) | 50 (≈ 119 µM) | 100 (≈ 239 µM) | 50 (≈ 119 µM) | 12.5 (≈ 29.9 µM) | 50 (≈ 119 µM) |
| Cc1ccc(-c2cc(-c3ccccc3)nc(NC(=O)CN3CCOCC3)n2)cc1 | 100 (≈ 257 µM) | 50 (≈ 129 µM) | 50 (≈ 129 µM) | 50 (≈ 129 µM) | 100 (≈ 257 µM) | 100 (≈ 257 µM) | 50 (≈ 129 µM) | 50 (≈ 129 µM) | 50 (≈ 129 µM) |
| Cc1ccc(-c2cc(-c3ccc(F)cc3)nc(NC(=O)CN3CCOCC3)n2)cc1 | 12.5 (≈ 30.8 µM) | 50 (≈ 123 µM) | 100 (≈ 246 µM) | 12.5 (≈ 30.8 µM) | 50 (≈ 123 µM) | 200 (≈ 492 µM) | 100 (≈ 246 µM) | 50 (≈ 123 µM) | 12.5 (≈ 30.8 µM) |
| OC(Cn1cncn1)(Cn1cncn1)c1ccc(F)cc1F [FLUCONAZOLE] |  |  |  |  |  | 50 (≈ 163 µM) | 25 (≈ 81.6 µM) | 25 (≈ 81.6 µM) | 25 (≈ 81.6 µM) |
